From PubChem BioAssay
The list is not random: actives were taken first. Their share in the collection is about 6.8%.
MKP-1 inh = inhibitors of human MKP-1 phosphatase; recombinant MKP-1, OMFP hydrolysis fluorescence; inhibition, %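 (compounds tested at a single concentration somewhere between 10 and 100 µM)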; 65,000 tested, 0.15% active; AID 374;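 active = inhibition above about 50%, limit read from the data; inconclusive = inhibition over screen mean plus 3 SD, below that limit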;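 note: 0% = DMSO max control wells and 100% = wells with enzyme stopped by NaOH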
M1 antagonist = antagonists of rat M1 muscarinic receptor; P08482; CHO-M1 cells, Fluo-4 calcium, ACh EC80 antagonist mode; stronger effect = lower value; B-score at 10 µM; 64,000 tested, 3.4% active; AID 628;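 active = calcium fluorescence response, raw or row-and-column corrected B-score, differing from the plate sample mean either way at a set confidence level, mostly lower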
M1 agonist = activates the M1 muscarinic receptor; AID 626; 64,000 tested, 3% active; B-score at 10 µM; CHO-M1 cells, Fluo-4 calcium fluorescence, agonist mode; stronger effect = higher value;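 active = fluorescence rise, raw or as B-score row- and column-corrected plate score, outside the 99.7% band of its plate's samples, either direction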
Cdc25B block = inhibitors of human Cdc25B phosphatase. recombinant Cdc25B, OMFP fluorescence Ex485/Em525. inhibition, %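 (compounds tested at 10 µM final in the well)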. 65,000 tested, 0.1% active; in the data active = inhibition above about 50%
HEK293 NFkB inh = lowers PMA/ionomycin-induced NF-kB signal in HEK293 cells; inhibition, % at 3 µM; HEK-293 NF-kB luciferase reporter, luminescence; 62,000 tested, 0.21% active;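 active = inhibition above the mean of all tested compounds plus 3 SD, cut at about 40% in these data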;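 note: 0% = stimulated DMSO wells and 100% = 10 µM reference inhibitor 5653914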
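Signal: luciferase luminescence; Material: HEK-293 cells with stable firefly luciferase reporter driven by four HIV NF-kB elements; Probe or stimulus: PMA with ionomycin; Replication: tested once; Times: 1 h compound pretreatment, then 16 h stimulation at 37 °C, 5% CO2; Benchmarks: DMSO and 10 µM reference inhibitor; Evaluation: per-plate % inhibition versus controls.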
HER2 expr 66K = Her2 kinase expression inhibition; P04626; SKBR-3 HER2 protein level, AlphaScreen, 18-24 h; stronger effect = lower value; HER2 level % of control, % at 10 µM; 65,000 tested, 0.69% active;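 active = HER2 level under 5% of the carrier-only control; inconclusive = no clear call, values can overlap the other calls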;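 note: 100% = DMSO carrier and 0% = 500 nM PU-H71 HSP90 inhibitor; lower value means stronger loss of Her2 protein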
M1 ag confirm = rat M1 muscarinic agonism, confirmation. shares compounds with M1 agonist. fluorescence change (max-min) at 10 µM. 1,700 tested, 19% active. CHO-M1 cells, Fluo-4 calcium fluorescence, agonist mode; actives lie on both sides. AID 1488;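 active = fluorescence change differs from the solvent-only DMSO control mean at a set confidence level in both duplicate runs; inconclusive = differs from solvent-only control mean in just one of two runs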;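 note: an EC20 dose of acetylcholine follows compound addition during the same imaging run; raw fluorescence intensity difference in instrument units with no normalization to controls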
M4 ag counter = activates rat M4 receptor in counter-screen for M1 agonists. 1,700 tested, 9% active. CHO M4/Gqi5 cells, Fluo-4 calcium fluorescence, agonist mode; actives lie on both sides. fluorescence change (max-min) at 10 µM. shares compounds with M1 agonist;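 active = fluorescence change differing from the plate's solvent-only control wells at 99.7% confidence in both duplicates, whether higher or lower; inconclusive = differs from solvent controls in only one of two duplicates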
Target sequence (P08485 whole entry, looked up): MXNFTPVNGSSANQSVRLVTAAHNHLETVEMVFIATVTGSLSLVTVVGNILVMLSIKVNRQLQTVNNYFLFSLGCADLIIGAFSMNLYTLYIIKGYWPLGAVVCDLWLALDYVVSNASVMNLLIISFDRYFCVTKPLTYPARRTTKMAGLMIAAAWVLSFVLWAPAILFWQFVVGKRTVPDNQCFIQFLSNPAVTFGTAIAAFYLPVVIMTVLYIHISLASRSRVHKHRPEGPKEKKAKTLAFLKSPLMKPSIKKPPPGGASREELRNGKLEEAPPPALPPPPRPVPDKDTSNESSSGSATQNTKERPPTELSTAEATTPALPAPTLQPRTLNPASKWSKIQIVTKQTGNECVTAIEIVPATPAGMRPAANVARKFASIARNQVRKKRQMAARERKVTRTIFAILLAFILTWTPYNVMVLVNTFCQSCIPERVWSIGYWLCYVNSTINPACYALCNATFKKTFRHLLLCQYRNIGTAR
M1 antag confirm = confirmation of rat M1 muscarinic receptor antagonists. calcium response (max-min fluorescence) at 10 µM. CHO-M1 cells, Fluo-4 calcium, ACh EC80 antagonism; stronger effect = lower value. shares compounds with M1 antagonist. 1,700 tested, 43% active;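 active = calcium response below the same-plate mean of wells given acetylcholine alone at its 80%-effect dose, minus 3 SD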;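 note: raw fluorescence intensity difference in arbitrary instrument units and not normalized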
mGluR4 antag = mGluR4 (human) activity, M1 antagonist secondary assay; CHO-mGluR4 calcium flux, Fluo-4 fluorescence, glutamate EC80; stronger effect = lower value; shares compounds with M1 antagonist; AID 678; 1,700 tested, 0.9% active; fluorescence response (max-min) at 10 µM;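 active = fluorescence response below the plate's average for near-maximal glutamate wells, less 3 SD of those wells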;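 note: raw unnormalized fluorescence span taken in the window right after glutamate addition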
* marks the source's active call; other numbers are inactive results.

`CC(=NCCCn1ccnc1)c1c(O)n(C)c(=O)n(C)c1=O` gave MKP-1 inh -16, M1 antagonist 0.89, M1 agonist -0.11, Cdc25B block 3, HEK293 NFkB inh -1 and HER2 expr 66K 107.
`CC1CCC(NCCc2ccc3c(c2)OCO3)CC1` (stereo not drawn) gave MKP-1 inh -9, M1 antagonist -5.2*, M1 agonist -0.19, Cdc25B block 2, HEK293 NFkB inh 3, HER2 expr 66K 79, M1 antag confirm 199* and mGluR4 antag 245.
Screening COc1ccc(CN2CCCCC2c2cccnc2)cc1C (stereo not drawn) returned MKP-1 inh 2, M1 antagonist -5.4*, M1 agonist -0.88, Cdc25B block -8, HEK293 NFkB inh 0, HER2 expr 66K 117, M1 antag confirm 482* and mGluR4 antag 242.
CCN1CCN(Cc2ccc(C)cc2)CC1 was read as MKP-1 inh 5, M1 antagonist -0.069, M1 agonist -0.33, Cdc25B block 7, HEK293 NFkB inh 11 and HER2 expr 66K 86.
`CN(C)P(=NC(=S)c1cccn1C)(N(C)C)N(C)C` gave MKP-1 inh 12, M1 antagonist 0.21, M1 agonist -0.29, Cdc25B block -2, HEK293 NFkB inh 12 and HER2 expr 66K 139.
Screening Cc1ccccc1-n1c(O)c(C=Nc2ccc(N(C)C)cc2)c(=O)[nH]c1=O returned MKP-1 inh 9, M1 antagonist -0.19, M1 agonist 1.4, Cdc25B block -5, HEK293 NFkB inh 5 and HER2 expr 66K 85.
C=CCn1c(O)c(C=Nc2ccc(N(CC)CC)cc2)c(=O)[nH]c1=O was read as MKP-1 inh -9, M1 antagonist -0.0093, M1 agonist 17*, Cdc25B block 3, HER2 expr 66K 85, M1 ag confirm 15 and M4 ag counter 18.
CCCNS(=O)(=O)c1ccc(OCC(=O)N2CCN(Cc3ccccc3)CC2)cc1 was read as MKP-1 inh 3, M1 antagonist -0.78, M1 agonist -0.003, Cdc25B block -4, HEK293 NFkB inh 9 and HER2 expr 66K 108.
For CC1CN=C(Nc2ccc(N(C)C)cc2)S1 (stereo not drawn) the results were MKP-1 inh -23, M1 antagonist -2.1*, M1 agonist -1.6, Cdc25B block -19, HER2 expr 66K 156, M1 antag confirm 606 and mGluR4 antag 240.
CCCCn1c(O)c(C=Nc2c(C)n(C)n(-c3ccccc3)c2=O)c(=O)[nH]c1=O was read as MKP-1 inh -15, M1 antagonist -2.5*, M1 agonist -0.34, Cdc25B block -13, HEK293 NFkB inh 4, HER2 expr 66K 106, M1 antag confirm 511 and mGluR4 antag 209.
For O=c1[nH]c(=O)n(CCC2=CCCCC2)c(O)c1C=NCCN1CCNCC1 the results were MKP-1 inh 14, M1 antagonist 0.2, M1 agonist 0.54, Cdc25B block 22, HEK293 NFkB inh 14 and HER2 expr 66K 81.
Screening Cc1nc2cc(-c3ccc(Cl)cc3)nn2c(C)c1CCC(=O)N1CCC2(CC1)OCCO2 returned MKP-1 inh 32, M1 antagonist 0.5, M1 agonist -0.53, Cdc25B block -18, HEK293 NFkB inh 30 and HER2 expr 66K 99.
Screening C[N+]1(C)[C@@H]2CC[C@H]1CC(OC(=O)C(CO)c1ccccc1)C2 (stereo partly drawn) returned MKP-1 inh -4, M1 antagonist -17*, M1 agonist -0.0048, Cdc25B block -14, HER2 expr 66K 111, M1 antag confirm 12* and mGluR4 antag 200.
CCCCCCOc1ccc(CN2CCN(C)CC2)cc1 was read as MKP-1 inh -7, M1 antagonist -3.3*, M1 agonist -0.39, Cdc25B block -10, HEK293 NFkB inh -27, HER2 expr 66K 116, M1 antag confirm 502* and mGluR4 antag 222.
For CCCCn1c(O)c(C(C)=Nc2c(C)n(C)n(-c3ccccc3)c2=O)c(=O)[nH]c1=O the results were MKP-1 inh 6, M1 antagonist -8.4*, M1 agonist 1.4, Cdc25B block 13, HEK293 NFkB inh 15, HER2 expr 66K 83, M1 antag confirm 326* and mGluR4 antag 247.
COCCn1cc(C(=O)N2CCC3(CC2)OCCO3)c2c3ccccc3n(C)c2c1=O was read as MKP-1 inh 1, M1 antagonist -0.23, M1 agonist -1, Cdc25B block -7, HEK293 NFkB inh 12 and HER2 expr 66K 84.
`COCCNC(=O)c1c(NC(=O)c2ccco2)n(Cc2ccccc2)c2nc3ccccc3nc12` gave MKP-1 inh 13, M1 antagonist 0.047, M1 agonist 3.6*, Cdc25B block 9, HEK293 NFkB inh -3, HER2 expr 66K 81, M1 ag confirm 40 and M4 ag counter 18.
CN(C)c1ccc(N=Cc2c(O)n(CCC3=CCCCC3)c(=O)[nH]c2=O)cc1 was read as MKP-1 inh 6, M1 antagonist -1, M1 agonist 7.9*, Cdc25B block -2, HEK293 NFkB inh 10, HER2 expr 66K 86, M1 ag confirm inconclusive and M4 ag counter 13.
For COC(=O)c1ccc(CN2CCN(Cc3ccccc3)CC2)cc1 the results were MKP-1 inh -2, M1 antagonist -3.1*, M1 agonist 0.48, Cdc25B block -14, HEK293 NFkB inh 2, HER2 expr 66K 123, M1 antag confirm 428* and mGluR4 antag 234.
For CC1CN=C(Nc2ccccc2)S1 (stereo not drawn) the results were MKP-1 inh 3, M1 antagonist -0.17, M1 agonist -0.62, Cdc25B block -2, HEK293 NFkB inh 15 and HER2 expr 66K 91.
CCN(CC)c1ccc(N=Cc2c(O)n(CCC3=CCCCC3)c(=O)[nH]c2=O)cc1 was read as MKP-1 inh 18, M1 antagonist -0.65, M1 agonist 109*, Cdc25B block -5, HEK293 NFkB inh 14, HER2 expr 66K 88, M1 ag confirm 578* and M4 ag counter 627*.
